Measured values as given in paper PMC5817915 (European journal of medicinal chemistry, 2017).
Where a name gives a salt, the structure may show the parent alone.

Legend:
HeLa cells = experiment: Total tyrosine phosphorylation ELISA; assay type: cell-based; conditions: at any of 0.1, 1.0 and 10.0 μM
Outline: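 HeLa cells in RPMI-1640 with 10% FBS were seeded at 2 × 10^4 cells/well in triplicate and serum-starved 24 h. They were then treated 10 min with test compound at 0.1, 1.0 or 10.0 μM, with 0.25% DMSO as vehicle control and EGF (50 ng/mL, 10 min) as positive control. Total phosphotyrosine was measured with a tyrosine phosphorylation ELISA kit and compared with vehicle.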

PTPRZ1 = PTPRZ1 (Homo sapiens, UniProt P23471); experiment: In vitro dephosphorylation assay, phosphate sensor reagent, p-NPP substrate; assay type: biochemical; conditions: for inhibition at 1 µM: read-out: inhibition of the phosphatase activity of PTPRZ1
Outline: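 Single-concentration screen: human recombinant PTPRZ1 (0.1 μM) incubated with test compound at 1.0 μM and p-NPP substrate. Phosphate release was detected with a phosphate sensor reagent by fluorescence (excitation 430 nm, emission 450 nm) and expressed as percent inhibition of phosphatase activity.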

PTP1B = target: T1, PTP1B (Homo sapiens, UniProt P18031); experiment: In vitro dephosphorylation assay, phosphate sensor reagent, p-NPP substrate; assay type: biochemical; conditions: from IC50 values of Table 2
T1 sequence (P18031 1-435): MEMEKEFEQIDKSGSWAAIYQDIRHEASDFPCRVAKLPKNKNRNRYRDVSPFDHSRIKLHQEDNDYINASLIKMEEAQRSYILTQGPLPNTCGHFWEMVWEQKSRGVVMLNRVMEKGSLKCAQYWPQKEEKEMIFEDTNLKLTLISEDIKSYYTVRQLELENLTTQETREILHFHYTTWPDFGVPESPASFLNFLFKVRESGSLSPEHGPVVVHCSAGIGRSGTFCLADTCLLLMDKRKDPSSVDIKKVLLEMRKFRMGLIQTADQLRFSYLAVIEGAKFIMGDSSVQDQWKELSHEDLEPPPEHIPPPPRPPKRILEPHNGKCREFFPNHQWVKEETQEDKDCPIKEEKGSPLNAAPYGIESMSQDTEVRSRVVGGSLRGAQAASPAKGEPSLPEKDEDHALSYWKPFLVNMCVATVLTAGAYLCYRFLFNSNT
Outline: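 Human recombinant PTPRZ1 and PTP1B, each at 0.1 μM, tested against test compound at 0.001–100 μM with p-NPP as substrate. Released inorganic phosphate was detected with a phosphate sensor reagent as a fluorescence increase (excitation 430 nm, emission 450 nm). IC50 values were calculated for each enzyme, and selectivity was judged by comparing the PTPRZ1 and PTP1B IC50s.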

ALK (Tyr1278) = experiment: Western blot of ALK phosphorylation in SH-SY5Y cells; assay type: cell-based, human; conditions: SH-SY5Y cells, 1.0, 5.0 and 10.0 μM, 20 minutes
Outline: (§1)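 Human SH-SY5Y cells, grown in EMEM/F12 (1:1) with 10% FBS at 37 °C and 5% CO2, were switched to serum-free medium just before treatment. They were then exposed to test compound (1.0, 5.0, 10.0 μM) or DMSO vehicle for 20 min and lysed in Tris-HCl pH 7.5/Triton buffer with phosphatase and protease inhibitors. Lysate (20 μg protein) was run on SDS-PAGE and blotted to PVDF. Blots were probed for phospho-TrkA (Y490) or phospho-ALK (Y1278), reprobed for total TrkA or ALK, and detected by ECL. Densitometry data are mean ± S.E.M., analysed by one-way ANOVA with Tukey post-hoc.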

TrkA (Tyr490) = experiment: Western blot of TrkA phosphorylation in SH-SY5Y cells; assay type: cell-based, human; conditions: SH-SY5Y cells, 1.0, 5.0 and 10.0 μM, 20 minutes
Outline: as §1

PC12 cells = experiment: Amphetamine-induced toxicity, cell viability by MTT; assay type: cell-based, Rat; conditions: amphetamine 1 mM, compound 1.0 μM, 24 hours
Outline: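 Rat PC12 cells grown in RPMI-1640 with 10% FBS, seeded at 10^4 cells/well, then co-incubated with amphetamine (1.0 mM) and test compound (1.0 μM). For MTT, cells were PBS-washed and given fresh medium with MTT (5 mg/mL stock) for 4 h. Formazan was dissolved in DMSO with 10 min shaking at RT, and absorbance read at 570 nm. Data are mean ± S.E.M., analysed by one-way ANOVA with Tukey post-hoc.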

alcohol-induced reward = conditions: mice; cited from earlier work
[1] = In vivo permeability study, GC-MS detection in plasma and brain; conditions: mice, 1h post-gavage, 60 mg/kg
Outline: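 Mice were dosed by oral gavage at 60 mg/kg and killed 1 h later; brain and plasma were collected. Brain (50–100 mg) was bead-homogenised in ethyl acetate, then the supernatant was dried and taken up in heptane. Plasma (100 μL) was precipitated with 3 volumes of cold methanol at -2 °C for 20 min, dried and reconstituted in heptane. Samples were analysed by GC-MS (EI 70 eV), quantifying the extracted ion at m/z 191.0137 (LOQ ~70 ng/mL).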

Chain of PTPRZ1 (P23471 25-2315): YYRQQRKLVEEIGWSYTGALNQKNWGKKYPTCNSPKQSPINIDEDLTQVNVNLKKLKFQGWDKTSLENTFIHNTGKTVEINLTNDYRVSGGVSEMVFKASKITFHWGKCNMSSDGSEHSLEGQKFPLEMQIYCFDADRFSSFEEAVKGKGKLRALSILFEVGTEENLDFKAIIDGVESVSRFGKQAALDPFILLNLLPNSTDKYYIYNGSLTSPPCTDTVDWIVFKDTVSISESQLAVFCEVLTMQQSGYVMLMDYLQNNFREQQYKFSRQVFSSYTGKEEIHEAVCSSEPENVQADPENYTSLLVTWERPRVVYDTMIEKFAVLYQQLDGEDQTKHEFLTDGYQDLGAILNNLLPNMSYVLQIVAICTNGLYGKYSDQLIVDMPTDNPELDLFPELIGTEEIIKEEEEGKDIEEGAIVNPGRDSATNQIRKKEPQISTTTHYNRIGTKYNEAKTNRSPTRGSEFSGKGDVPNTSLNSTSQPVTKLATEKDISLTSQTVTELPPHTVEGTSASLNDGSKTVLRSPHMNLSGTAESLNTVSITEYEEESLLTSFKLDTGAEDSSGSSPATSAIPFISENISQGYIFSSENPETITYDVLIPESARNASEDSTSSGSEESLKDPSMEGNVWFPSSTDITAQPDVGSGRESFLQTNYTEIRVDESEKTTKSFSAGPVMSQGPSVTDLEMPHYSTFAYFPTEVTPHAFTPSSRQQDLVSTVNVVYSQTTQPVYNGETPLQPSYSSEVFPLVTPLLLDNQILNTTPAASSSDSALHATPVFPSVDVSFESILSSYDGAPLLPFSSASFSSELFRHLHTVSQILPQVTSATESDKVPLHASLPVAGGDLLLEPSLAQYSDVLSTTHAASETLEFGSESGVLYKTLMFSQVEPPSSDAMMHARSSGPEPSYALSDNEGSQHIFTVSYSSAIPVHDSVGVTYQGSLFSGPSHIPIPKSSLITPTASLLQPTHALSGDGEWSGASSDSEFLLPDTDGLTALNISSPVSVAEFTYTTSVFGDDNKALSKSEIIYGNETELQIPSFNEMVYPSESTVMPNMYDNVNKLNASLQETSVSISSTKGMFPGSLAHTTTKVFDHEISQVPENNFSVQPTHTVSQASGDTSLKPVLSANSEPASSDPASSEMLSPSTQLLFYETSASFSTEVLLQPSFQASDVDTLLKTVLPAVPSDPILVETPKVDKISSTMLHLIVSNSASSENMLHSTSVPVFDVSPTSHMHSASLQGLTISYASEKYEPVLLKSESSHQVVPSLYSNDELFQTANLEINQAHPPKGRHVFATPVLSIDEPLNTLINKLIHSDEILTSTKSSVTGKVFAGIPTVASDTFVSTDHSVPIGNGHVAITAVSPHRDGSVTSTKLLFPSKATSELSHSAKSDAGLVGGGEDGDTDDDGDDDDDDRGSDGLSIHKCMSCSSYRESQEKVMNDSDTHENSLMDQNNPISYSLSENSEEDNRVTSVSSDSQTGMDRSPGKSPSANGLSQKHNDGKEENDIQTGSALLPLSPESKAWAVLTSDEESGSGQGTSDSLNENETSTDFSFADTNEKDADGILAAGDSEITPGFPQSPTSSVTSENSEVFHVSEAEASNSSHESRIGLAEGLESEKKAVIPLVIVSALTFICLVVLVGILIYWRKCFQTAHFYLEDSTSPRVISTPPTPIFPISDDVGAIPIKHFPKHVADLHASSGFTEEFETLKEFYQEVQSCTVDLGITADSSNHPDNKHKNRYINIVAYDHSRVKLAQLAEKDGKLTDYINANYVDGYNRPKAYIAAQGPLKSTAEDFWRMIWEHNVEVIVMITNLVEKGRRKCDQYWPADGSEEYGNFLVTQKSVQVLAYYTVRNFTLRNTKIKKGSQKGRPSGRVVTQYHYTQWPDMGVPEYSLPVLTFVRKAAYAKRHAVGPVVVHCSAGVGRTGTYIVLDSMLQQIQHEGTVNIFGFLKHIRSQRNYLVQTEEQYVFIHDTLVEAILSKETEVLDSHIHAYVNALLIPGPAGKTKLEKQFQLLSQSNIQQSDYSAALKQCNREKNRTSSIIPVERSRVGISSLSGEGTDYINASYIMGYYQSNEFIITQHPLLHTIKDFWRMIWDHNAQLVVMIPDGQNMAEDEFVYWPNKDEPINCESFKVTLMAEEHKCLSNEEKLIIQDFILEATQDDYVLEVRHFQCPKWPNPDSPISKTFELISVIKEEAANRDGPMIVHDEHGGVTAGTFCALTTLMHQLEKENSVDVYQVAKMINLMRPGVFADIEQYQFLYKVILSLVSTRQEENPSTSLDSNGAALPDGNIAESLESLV

inhibition at 1 µM (PTPRZ1) [%]	selectivity PTPRZ1 versus PTP1B (PTP1B)	SMILES	increase of Phospho-Tyr levels (HeLa cells) [%]	further results
≥ 10		FC(F)(F)Sc1ccc(NCc2ccccc2)cc1 [12d, N-benzyl-4-((trifluoromethyl)thio)aniline]	≥ 10	
≥ 10	strongly and selectively inhibit PTPRZ1	FC(F)(F)Sc1ccc(CNCc2ccc(SC(F)(F)F)cc2)cc1 [12b, Bis(4-((trifluoromethyl)thio)benzyl)amine hydrochloride]		increase in phosphorylation of ALK 140 kDa isoform (ALK (Tyr1278)): 2 fold; increase of tyrosine phosphorylation of TrkA (TrkA (Tyr490)): 2–3 fold; effect on amphetamine-induced loss of PC12 cell viability (PC12 cells): the same trend was observed

Further lines, the compound ahead of its results:

SMILES	inhibition at 1 µM (PTPRZ1) [%]	selectivity PTPRZ1 versus PTP1B (PTP1B)	increase of Phospho-Tyr levels (HeLa cells) [%]	further results
FC(F)(F)Sc1ccc(CN(Cc2ccc(SC(F)(F)F)cc2)Cc2ccc(SC(F)(F)F)cc2)cc1 [compound 13, tris(4-((trifluoromethyl)thio)benzyl)amine]			≥ 10	
O=S(=O)(c1ccc(COc2ccc(S(=O)(=O)C(F)(F)F)cc2)cc1)C(F)(F)F [compound 1, 1-((Trifluoromethyl)sulfonyl)-4-((4-((trifluoromethyl)sulfonyl)benzyl)oxy)benzene, reference compound]				PTPRZ1 phosphatase activity inhibition (PTPRZ1): failed to inhibit PTPRZ1 phosphatase activity
O=C(Cc1ccc(S(=O)(=O)C(F)(F)F)cc1)Nc1ccc(S(=O)(=O)C(F)(F)F)cc1 [5b, N,2-bis(4-((trifluoromethyl)sulfonyl)phenyl)acetamide]	≥ 10			
O=C(Cc1ccc(SC(F)(F)F)cc1)NCc1ccc(SC(F)(F)F)cc1 [4c, N-(4-((Trifluoromethyl)thio)benzyl)-2-(4-((trifluoromethyl)thio)phenyl)acetamide]		remarkable selectivity against PTP1B		
FC(F)(F)Sc1ccc(COc2ccc(SC(F)(F)F)cc2)cc1 [10a, (Trifluoromethyl)(4-((4-((trifluoromethyl)thio)benzyl)oxy)phenyl)sulfane]	≥ 10	strongly and selectively inhibit PTPRZ1	≥ 10	effect on alcohol-induced reward (alcohol-induced reward): completely blocked alcohol-induced reward in mice; ability to cross the BBB [1]: can cross the BBB; increase of tyrosine phosphorylation of TrkA (TrkA (Tyr490)): 2–3 fold; effect on amphetamine-induced loss of PC12 cell viability (PC12 cells): significantly prevented amphetamine-induced loss of PC12 cell viability
